# Laboratory results as given in ChEMBL document CHEMBL1143707, “7-Arylpiperazinylalkyl and 7-tetrahydroisoquinolinylalkyl derivatives of 8-alkoxy-purine-2,6-dione and some of their purine-2,6,8-trione analogs as 5-HT(1A), 5-HT(2A), and 5-HT(7) serotonin receptor ligands” (Bioorg Med Chem, 2007).
# Experiments:
# [1] = molecular target: T1, 5-hydroxytryptamine receptor 1A (Rattus norvegicus, UniProt P19327); assay: Displacement of [3H]8-OH-DPAT from rat brain 5HT1A receptor
# T1 sequence (P19327 whole entry): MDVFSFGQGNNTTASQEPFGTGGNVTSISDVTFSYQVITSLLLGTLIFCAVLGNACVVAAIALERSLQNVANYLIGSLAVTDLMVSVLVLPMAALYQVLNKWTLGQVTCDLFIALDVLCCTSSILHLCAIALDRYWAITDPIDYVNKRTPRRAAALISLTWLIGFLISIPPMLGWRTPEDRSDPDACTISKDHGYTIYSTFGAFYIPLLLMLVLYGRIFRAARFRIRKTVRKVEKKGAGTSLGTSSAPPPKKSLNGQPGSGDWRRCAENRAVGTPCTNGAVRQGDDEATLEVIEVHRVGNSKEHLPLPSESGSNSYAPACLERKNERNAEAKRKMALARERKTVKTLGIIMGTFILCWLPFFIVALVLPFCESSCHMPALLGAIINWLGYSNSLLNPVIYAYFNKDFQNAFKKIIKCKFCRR
# Outline: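 Rat hippocampal membranes; 1 nM [3H]-8-OH-DPAT; nonspecific binding with 10 μM 5-HT; 8–10 competitor concentrations in triplicate, ≥3 experiments; GF/B filtration, ice-cold buffer washes, scintillation counting; Ki by nonlinear regression with Cheng–Prusoff.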
# [2] = molecular target: 5-hydroxytryptamine receptor 7 (Rattus norvegicus, UniProt P32305); assay: Displacement of [3H]5CT from 5HT7 receptor in Wistar rat hyphalamic membrane; type: cell membranes
# [3] = molecular target: 5-hydroxytryptamine receptor 2A (Rattus norvegicus, UniProt P14842); assay: Displacement of [3H]ketanserin from rat brain 5HT2A receptor
# Outline: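 Rat brain membranes; 0.6 nM [3H]-ketanserin; nonspecific binding with 1 μM methysergide; 8–10 competitor concentrations in triplicate, ≥3 experiments; GF/B filtration, scintillation counting; Ki via Cheng–Prusoff.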
# Mus musculus [4] = assay: Decrease in body temperature in Swiss Albino mouse at 5 mg/kg, ip administered 30 mins before the test measured after 90 mins relative to control; type: functional; conditions: route intraperitoneal
# Outline: (§1)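 Male Albino Swiss mice (24-28 g) given compound ip in 1% aqueous Tween 80 (10 mL/kg); rectal temperature read at 30, 60, 90 and 120 min post-dose; Δt versus basal temperature taken at start (initial ~36.0 °C); n = 8/group; mean ± SEM.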
# Mus musculus [5] = assay: Effect on body temperature in Swiss Albino mouse assessed as decrease at 10 mg/kg, ip after 120 mins relative to initial temperature; type: functional; conditions: route intraperitoneal; outline: as §1
# Mus musculus [6] = assay: Decrease in body temperature in Swiss Albino mouse at 5 mg/kg, ip administered 30 mins before the test measured after 120 mins relative to control; type: functional; conditions: route intraperitoneal; outline: as §1
# Mus musculus [7] = assay: Effect on body temperature in Swiss Albino mouse assessed as decrease at 10 mg/kg, ip after 30 mins relative to initial temperature; type: functional; conditions: route intraperitoneal; outline: as §1
# Mus musculus [8] = assay: Effect on body temperature in Swiss Albino mouse assessed as decrease at 10 mg/kg, ip after 60 mins relative to initial temperature; type: functional; conditions: route intraperitoneal; outline: as §1
# Mus musculus [9] = assay: Decrease in body temperature in Swiss Albino mouse at 5 mg/kg, ip administered 30 mins before the test measured after 60 mins relative to control; type: functional; conditions: route intraperitoneal; outline: as §1
# Mus musculus [10] = assay: Effect on compound induced hypothermia in Swiss Albino mouse at 10 mg/kg, ip in presence of 0.1 mg/kg WAY 100635 after 60 mins relative to control; type: functional
# Outline: (§2)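 Male Albino Swiss mice; WAY 100635 0.1 mg/kg sc (in distilled water) 15 min before ip compound (1% Tween 80); rectal temperature at 30 and 60 min after compound; Δt from basal; n = 8/group; mean ± SEM.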
# Mus musculus [11] = assay: Decrease in body temperature in Swiss Albino mouse at 5 mg/kg, ip administered 30 mins before the test measured after 30 mins relative to control; type: functional; conditions: route intraperitoneal; outline: as §1
# Mus musculus [12] = assay: Effect on body temperature in Swiss Albino mouse assessed as decrease at 10 mg/kg, ip after 90 mins relative to initial temperature; type: functional; conditions: route intraperitoneal; outline: as §1
# Mus musculus [13] = assay: Effect on compound induced hypothermia in Swiss Albino mouse at 10 mg/kg, ip in presence of 0.1 mg/kg WAY 100635 after 30 mins relative to control; type: functional; outline: as §2
# Chain of 5-hydroxytryptamine receptor 7 (P32305 whole entry): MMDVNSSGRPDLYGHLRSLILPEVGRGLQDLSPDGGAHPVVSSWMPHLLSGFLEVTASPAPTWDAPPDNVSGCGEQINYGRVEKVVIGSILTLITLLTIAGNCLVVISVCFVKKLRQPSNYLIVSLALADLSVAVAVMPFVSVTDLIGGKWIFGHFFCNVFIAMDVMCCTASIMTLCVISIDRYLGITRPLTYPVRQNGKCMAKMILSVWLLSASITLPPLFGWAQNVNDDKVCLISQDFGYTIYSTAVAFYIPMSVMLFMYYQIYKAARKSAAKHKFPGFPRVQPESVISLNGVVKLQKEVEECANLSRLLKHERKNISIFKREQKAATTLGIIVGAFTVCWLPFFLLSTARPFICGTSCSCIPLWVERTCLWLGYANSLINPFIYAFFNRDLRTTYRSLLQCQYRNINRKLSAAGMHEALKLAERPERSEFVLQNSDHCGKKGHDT
# Chain of 5-hydroxytryptamine receptor 2A (P14842 whole entry): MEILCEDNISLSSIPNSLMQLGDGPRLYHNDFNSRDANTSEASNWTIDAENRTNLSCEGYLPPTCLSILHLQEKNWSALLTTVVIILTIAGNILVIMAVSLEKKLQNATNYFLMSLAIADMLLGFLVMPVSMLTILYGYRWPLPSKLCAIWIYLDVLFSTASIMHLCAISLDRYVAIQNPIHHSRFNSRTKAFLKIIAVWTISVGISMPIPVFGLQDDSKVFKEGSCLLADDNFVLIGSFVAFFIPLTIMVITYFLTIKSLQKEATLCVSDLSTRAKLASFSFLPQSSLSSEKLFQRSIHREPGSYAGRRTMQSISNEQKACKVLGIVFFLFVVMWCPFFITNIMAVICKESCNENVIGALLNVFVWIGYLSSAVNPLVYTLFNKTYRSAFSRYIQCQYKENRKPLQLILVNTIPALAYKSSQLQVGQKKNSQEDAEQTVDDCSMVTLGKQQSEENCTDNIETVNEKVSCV
SMILES,Ki [1] [nM],Ki [2] [nM],Ki [3] [nM],further results
CCOc1nc2c(c(=O)n(C)c(=O)n2C)n1CCCCN1CCc2ccccc2C1,430,83,1930,–
CCOc1nc2c(c(=O)n(C)c(=O)n2C)n1CCCN1CCN(c2ccccc2)CC1,1300,477,176,–
Cn1c(=O)c2c([nH]c(=O)n2CCCN2CCc3ccccc3C2)n(C)c1=O,6320,16500,7960,–
CCCOc1nc2c(c(=O)n(C)c(=O)n2C)n1CCCN1CCc2ccccc2C1,1010,4400,2610,–
Cn1c(=O)c2c([nH]c(=O)n2CCCCN2CCN(c3ccccc3)CC2)n(C)c1=O,1500,1820,560,–

# Now those with a lower Ki [1], led by results:
Ki [1] [nM],Ki [2] [nM],Ki [3] [nM],SMILES,further results
332,57,920,CCCOc1nc2c(c(=O)n(C)c(=O)n2C)n1CCCCN1CCc2ccccc2C1,–
314,328,540,CCCOc1nc2c(c(=O)n(C)c(=O)n2C)n1CCCN1CCN(c2ccccc2OC)CC1,–
190,130,23,CCOc1nc2c(c(=O)n(C)c(=O)n2C)n1CCCN1CCN(c2cccc(Cl)c2)CC1,–
67,197,131,CCOc1nc2c(c(=O)n(C)c(=O)n2C)n1CCCCN1CCN(c2ccccc2)CC1,–
19,160,150,CCCOc1nc2c(c(=O)n(C)c(=O)n2C)n1CCCCN1CCN(c2ccccc2OC)CC1,–
15,125,28,CCCOc1nc2c(c(=O)n(C)c(=O)n2C)n1CCCCN1CCN(c2cccc(Cl)c2)CC1,Activity (Mus musculus [4]): -0.6 °C; Activity (Mus musculus [5]): -1.1 °C; Activity (Mus musculus [6]): -0.2 °C; Activity (Mus musculus [7]): -1.7 °C; Activity (Mus musculus [8]): -1.1 °C; Activity (Mus musculus [9]): -0.6 °C; Activity (Mus musculus [10]): -0.9 °C; Activity (Mus musculus [11]): -0.7 °C; Activity (Mus musculus [12]): -1.1 °C; Activity (Mus musculus [13]): -1.4 °C
